# From ChEMBL document CHEMBL1149292, “A rational utilization of high-throughput screening affords selective, orally bioavailable 1-benzyl-3-carboxyazetidine sphingosine-1-phosphate-1 receptor agonists” (J Med Chem, 2004)
# The source made the active and inactive calls. The rule behind the calls is not given here.
# Columns and labels:
# [1] = target: T1, Sphingosine 1-phosphate receptor 3 (Homo sapiens, UniProt Q99500); assay: Displacement of [33P]sphingosine 1 phosphate from human S1P3 receptor expressed in CHO cells; assay type: cell-based
# T1 sequence (Q99500 whole entry): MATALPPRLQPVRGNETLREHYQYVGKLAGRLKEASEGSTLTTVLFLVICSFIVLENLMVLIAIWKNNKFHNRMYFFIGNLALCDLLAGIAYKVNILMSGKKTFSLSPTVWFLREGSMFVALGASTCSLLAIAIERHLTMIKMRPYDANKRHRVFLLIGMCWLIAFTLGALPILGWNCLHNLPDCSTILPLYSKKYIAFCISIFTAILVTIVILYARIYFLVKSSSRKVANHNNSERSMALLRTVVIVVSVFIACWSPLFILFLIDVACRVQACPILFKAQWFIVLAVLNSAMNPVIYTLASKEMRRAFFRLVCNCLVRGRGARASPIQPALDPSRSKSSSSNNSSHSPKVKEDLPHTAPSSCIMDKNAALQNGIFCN
# [2] = target: T2, Sphingosine 1-phosphate receptor 1 (Homo sapiens, UniProt P21453); assay: Displacement of [33P]sphingosine 1 phosphate from human S1P1 receptor expressed in CHO cells; assay type: cell-based
# T2 sequence (P21453 whole entry): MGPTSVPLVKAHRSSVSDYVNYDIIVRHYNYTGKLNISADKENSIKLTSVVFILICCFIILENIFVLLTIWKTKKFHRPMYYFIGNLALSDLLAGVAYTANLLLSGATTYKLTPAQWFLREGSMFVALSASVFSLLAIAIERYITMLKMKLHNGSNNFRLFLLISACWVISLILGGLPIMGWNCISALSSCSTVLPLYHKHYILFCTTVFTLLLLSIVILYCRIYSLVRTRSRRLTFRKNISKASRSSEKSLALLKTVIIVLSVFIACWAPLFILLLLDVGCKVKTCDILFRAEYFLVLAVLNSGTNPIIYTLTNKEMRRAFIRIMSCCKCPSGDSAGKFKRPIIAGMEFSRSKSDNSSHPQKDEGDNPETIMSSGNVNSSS
# [3] = target: Sphingosine 1-phosphate receptor 5 (Homo sapiens, UniProt Q9H228); assay: Displacement of [33P]sphingosine 1 phosphate from human S1P5 receptor expressed in CHO cells; assay type: cell-based
# Sequence of Sphingosine 1-phosphate receptor 5 (Q9H228 whole entry): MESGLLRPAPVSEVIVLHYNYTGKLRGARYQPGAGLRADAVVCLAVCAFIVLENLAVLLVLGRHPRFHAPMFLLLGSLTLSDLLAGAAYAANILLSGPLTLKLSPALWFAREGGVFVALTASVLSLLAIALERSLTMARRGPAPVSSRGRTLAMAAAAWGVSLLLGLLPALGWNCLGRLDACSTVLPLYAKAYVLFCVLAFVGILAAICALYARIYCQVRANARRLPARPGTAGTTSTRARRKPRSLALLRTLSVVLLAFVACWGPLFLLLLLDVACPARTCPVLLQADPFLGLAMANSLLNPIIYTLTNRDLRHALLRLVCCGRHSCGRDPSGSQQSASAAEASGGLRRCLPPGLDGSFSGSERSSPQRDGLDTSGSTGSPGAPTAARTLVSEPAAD
# In short: (§1)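 Competition binding with [33P]-labeled S1P on membranes of CHO cells stably expressing each human S1P receptor. Values are the mean of n = 3 determinations.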
# [4] = target: Sphingosine 1-phosphate receptor 2 (Homo sapiens, UniProt O95136); assay: Displacement of [33P]sphingosine 1 phosphate from human S1P2 receptor expressed in CHO cells; assay type: cell-based
# Sequence of Sphingosine 1-phosphate receptor 2 (O95136 whole entry): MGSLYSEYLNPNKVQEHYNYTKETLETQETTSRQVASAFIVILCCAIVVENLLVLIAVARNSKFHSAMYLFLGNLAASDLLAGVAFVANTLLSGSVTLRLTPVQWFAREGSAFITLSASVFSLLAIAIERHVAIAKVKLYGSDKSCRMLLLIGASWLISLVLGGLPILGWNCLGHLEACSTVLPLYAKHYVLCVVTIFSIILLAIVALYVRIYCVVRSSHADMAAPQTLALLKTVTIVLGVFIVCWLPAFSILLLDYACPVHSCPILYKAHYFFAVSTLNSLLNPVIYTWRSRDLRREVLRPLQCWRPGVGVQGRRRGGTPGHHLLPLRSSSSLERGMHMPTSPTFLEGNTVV
# [5] = target: T3, Sphingosine 1-phosphate receptor 4 (Homo sapiens, UniProt O95977); assay: Displacement of [33P]sphingosine 1 phosphate from human S1P4 receptor expressed in CHO cells; assay type: cell-based; in short: as §1
# T3 sequence (O95977 whole entry): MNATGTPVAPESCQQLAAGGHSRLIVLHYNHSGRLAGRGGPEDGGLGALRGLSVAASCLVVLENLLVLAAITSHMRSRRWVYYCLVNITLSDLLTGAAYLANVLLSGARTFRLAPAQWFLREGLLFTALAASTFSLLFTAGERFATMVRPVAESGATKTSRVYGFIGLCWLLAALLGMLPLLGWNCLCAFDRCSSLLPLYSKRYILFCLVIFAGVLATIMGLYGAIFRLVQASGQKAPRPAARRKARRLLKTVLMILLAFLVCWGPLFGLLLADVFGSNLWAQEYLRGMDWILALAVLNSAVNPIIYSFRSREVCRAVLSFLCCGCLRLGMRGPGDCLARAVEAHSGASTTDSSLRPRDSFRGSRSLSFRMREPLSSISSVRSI
# [6] = target: T2, Sphingosine 1-phosphate receptor 1; assay: Activity at human S1P1 receptor expressed in CHO cells by [35S]GTPgammaS binding assay; assay type: functional, cell-based
# In short: (§2)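 Agonism measured as ligand-induced [35S]-GTPγS binding to membranes of CHO cells stably expressing the human S1P receptor.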
# [7] = Half life in rat at 2 mg/kg, po and 1 mg/kg, iv; assay type: ADME, organism-based; settings: in vivo
# In short: (§3)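 Rat PK at 2.0 mpk po and 1.0 mpk iv. Plasma compound levels measured.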
# Mus musculus = assay: Decrease in peripheral blood lymphocytes in po dosed mouse after 3 hrs; assay type: functional
# In short: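 Compound given orally to mice. Peripheral blood lymphocyte counts taken 3 h after dosing, expressed as average percent decrease in n = 3 animals versus controls (n = 3). ED50 from dose-titration.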
# [8] = Cmax in rat at 2 mg/kg, po and 1 mg/kg, iv; assay type: ADME, organism-based; settings: in vivo; in short: as §3
# [9] = Bioavailability in rat at 2 mg/kg, po and 1 mg/kg, iv; assay type: ADME, organism-based; settings: in vivo; in short: as §3
# [10] = target: T1, Sphingosine 1-phosphate receptor 3; assay: Activity at human S1P3 receptor expressed in CHO cells by [35S]GTP-gamma-S binding assay; assay type: functional, cell-based; in short: as §2
# [11] = Plasma clearance in rat at 2 mg/kg, po and 1 mg/kg, iv; assay type: ADME, organism-based; in short: as §3
# [12] = Volume of distribution at steady state in rat at 2 mg/kg, po and 1 mg/kg, iv; assay type: ADME, organism-based; settings: in vivo, read-out: Vdss
# [13] = Half life in rat; assay type: ADME, organism-based; settings: in vivo
# [14] = Oral bioavailability in rat; assay type: ADME, organism-based; settings: in vivo
# [15] = Bioavailability in Beagle dog at 1 mg/kg, po and 0.5 mg/kg, iv; assay type: ADME, organism-based, Canis lupus familiaris; settings: in vivo
# In short: (§4)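 Single-dose PK at 1.0 mpk po and 0.5 mpk iv. Plasma compound levels measured.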
# Canis familiaris [16] = assay: Maximal decrease in peripheral blood lymphocyte in Beagle dog at 1 mg/kg, po after 24 hrs; assay type: functional, organism-based; set-up: dose 1 mg/kg; settings: Canis lupus familiaris
# In short: (§5)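 Complete blood counts run alongside plasma concentrations after a single 1.0 mpk oral dose in beagle dog or rhesus monkey. Lymphocyte counts followed over time, with PBL lowering assessed at 24 h postdose.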
# Canis familiaris [17] = assay: Cmax in Beagle dog at 1 mg/kg, po and 0.5 mg/kg, iv; assay type: ADME, organism-based, Canis lupus familiaris; settings: in vivo; in short: as §4
# [18] = Bioavailability in rhesus monkey at 1 mg/kg, po and 0.5 mg/kg, iv; assay type: ADME, organism-based, Macaca mulatta; settings: in vivo; in short: as §4
# [19] = Half life in rhesus monkey at 1 mg/kg, po and 0.5 mg/kg, iv; settings: in vivo
# [20] = Cmax in rhesus monkey at 1 mg/kg, po and 0.5 mg/kg, iv; assay type: ADME, organism-based, Macaca mulatta; settings: in vivo; in short: as §4
# [21] = Plasma clearance in rhesus monkey at 1 mg/kg, po and 0.5 mg/kg, iv; assay type: ADME, organism-based, Macaca mulatta; in short: as §4
# [22] = Volume of distribution at steady state in rhesus monkey at 1 mg/kg, po and 0.5 mg/kg, iv; assay type: ADME, organism-based, Macaca mulatta; settings: in vivo, read-out: Vdss
# [23] = Half life in Beagle dog at 1 mg/kg, po and 0.5 mg/kg, iv; settings: in vivo
# Canis familiaris [24] = assay: Plasma clearance in Beagle dog at 1 mg/kg, po and 0.5 mg/kg, iv; assay type: ADME, organism-based, Canis lupus familiaris; settings: in vivo; in short: as §4
# Rhesus monkey = assay: Maximal decrease in peripheral blood lymphocyte in rhesus monkey at 1 mg/kg, po after 24 hrs; assay type: functional, organism-based; set-up: dose 1 mg/kg; settings: Macaca mulatta; in short: as §5
# [25] = Volume of distribution at steady state in Beagle dog at 1 mg/kg, po and 0.5 mg/kg, iv; assay type: ADME, organism-based, Canis lupus familiaris; settings: in vivo, read-out: Vdss
IC50 [1],IC50 [2],IC50 [3],IC50 [4] [nM],IC50 [5],EC50 [6],SMILES,ED50 (Mus musculus) [mg/kg],also measured
> 10000 nM,13 nM (antagonist),53 nM (antagonist),> 10000,2400 nM (antagonist),3.3 nM (agonist),O=C(O)C1CN(Cc2ccc(OCc3cc(-c4ccccc4)c(C(F)(F)F)s3)c(Br)c2)C1,,
220 nM (antagonist),6.9 nM (antagonist),6.3 nM (antagonist),> 10000,45 nM (antagonist),,CCCCCCCCCc1ccc(CN2CCC(P(=O)(O)O)C2)cc1 (stereo unspecified),,
> 10000 nM,7.7 nM (antagonist),21 nM (antagonist),> 10000,340 nM (antagonist),5.9 nM (agonist),O=C(O)C1CN(Cc2ccc(OCc3cc(-c4ccccc4)c(C(F)(F)F)s3)c(C(F)(F)F)c2)C1,,
,,,,80 nM (antagonist),,CCCCCCCCOc1c(Br)cc(CNCCCP(=O)(O)O)cc1OC,,
> 10000 nM,,2100 nM (antagonist),> 10000,> 10000 nM,,CCCCCCCCc1ccc(CCC(N)(CO)CO)cc1 [FINGOLIMOD],0.15,
> 10000 nM,33 nM (antagonist),77 nM (antagonist),> 10000,2800 nM (antagonist),47 nM (agonist),COc1cc(CN2CC(C(=O)O)C2)ccc1OCc1cc(-c2ccccc2)c(C(F)(F)F)s1,,
> 10000 nM,78 nM (antagonist),> 10000 nM,> 10000,> 10000 nM,,FC(F)(F)c1sc(-c2nc(-c3ccc(Cl)cc3Cl)no2)cc1-c1ccccc1,,
2100 nM (antagonist),20 nM (antagonist),29 nM (antagonist),> 10000,2500 nM (antagonist),,CCCCCCCCCc1ccc(CN2CCC(C(=O)O)C2)cc1 (stereo unspecified),23,half-life [13]: 0.9 h; bioavailability [14]: > 70%

# The remaining lines, values behind:
SMILES,IC50 [1],IC50 [2],IC50 [3],IC50 [4] [nM],IC50 [5],EC50 [6],ED50 (Mus musculus) [mg/kg],also measured
O=C(O)C1CN(Cc2cc(Cl)c(OCc3cc(-c4ccccc4)c(C(F)(F)F)s3)c(Cl)c2)C1,> 10000 nM,7.5 nM (antagonist),33 nM (antagonist),> 10000,640 nM (antagonist),2.7 nM (agonist),,
CCCCCCCCCCCCC/C=C/[C@@H](O)[C@@H](N)COP(=O)(O)O,0.26 nM (antagonist),0.67 nM (antagonist),,,34 nM (antagonist),,,
O=C(O)C1CN(Cc2ccc(OCc3cc(-c4ccccc4)c(C(F)(F)F)s3)c(F)c2)C1,2100 nM (antagonist),2.7 nM (antagonist),41 nM (antagonist),> 10000,2700 nM (antagonist),1.3 nM (agonist),,
Cc1cc(CN2CC(C(=O)O)C2)cc(C)c1OCc1cc(-c2ccccc2)c(C(F)(F)F)s1,10000 nM,4 nM (antagonist),12 nM (antagonist),> 10000,120 nM (antagonist),1.3 nM (agonist),,
O=C(O)C1CN(Cc2ccc(-c3noc(-c4cc(-c5ccccc5)c(C(F)(F)F)s4)n3)cc2)C1,1000 nM (antagonist),8.3 nM (antagonist),16 nM (antagonist),> 10000,10000 nM,0.2 nM (agonist),0.07,half-life [7]: 10.5 h; Cmax [8]: 1300 nM; bioavailability [9]: 64%; EC50 [10]: 17 nM (agonist); clearance [11]: 2.2 mL/min/kg; Vd [12]: 1.9 L/kg
CCCCCCCCCc1ccc(CN2CC(C(=O)O)C2)cc1,4900 nM (antagonist),18 nM (antagonist),11 nM (antagonist),> 10000,5400 nM (antagonist),,5.2,half-life [13]: 1.4 h; bioavailability [14]: > 70%
O=C(O)C1CCN(Cc2ccc(OCc3cc(-c4ccccc4)c(C(F)(F)F)s3)cc2)C1 (stereo unspecified),1000 nM (antagonist),4.3 nM (antagonist),120 nM (antagonist),> 10000,790 nM (antagonist),2.4 nM (agonist),,
O=C(O)C1CN(Cc2ccc(OCc3cc(-c4ccccc4)c(C(F)(F)F)s3)c(Cl)c2)C1,2000 nM (antagonist),3.2 nM (antagonist),18 nM (antagonist),> 10000,1300 nM (antagonist),1.4 nM (agonist),0.54,half-life [7]: 7 h; Cmax [8]: 500 nM; bioavailability [9]: 62%; clearance [11]: 8.2 mL/min/kg; Vd [12]: 3.8 L/kg
Cc1cc(CN2CC(C(=O)O)C2)ccc1OCc1cc(-c2ccccc2)c(C(F)(F)F)s1,7500 nM (antagonist),1.8 nM (antagonist),13 nM (antagonist),> 10000,1500 nM (antagonist),0.8 nM (agonist),0.18,half-life [7]: 8.9 h; Cmax [8]: 500 nM; bioavailability [9]: 88%; bioavailability [15]: 100%; Activity (Canis familiaris [16]): Active; Cmax (Canis familiaris [17]): 3200 nM; bioavailability [18]: 96%; half-life [19]: 12.6 h; clearance [11]: 8.2 mL/min/kg; Cmax [20]: 1800 nM; clearance [21]: 1.3 mL/min/kg; Vd [12]: 5.7 L/kg; Vd [22]: 1.2 L/kg; half-life [23]: 22.3 h; clearance (Canis familiaris [24]): 0.5 mL/min/kg; Activity (Rhesus monkey): Active; Vd [25]: 0.9 L/kg
FC(F)(F)c1sc(-c2nc(-c3ccccc3)no2)cc1-c1ccccc1,> 10000 nM,25 nM (antagonist),> 10000 nM,> 10000,> 10000 nM,,,
CCc1cc(CN2CC(C(=O)O)C2)ccc1OCc1cc(-c2ccccc2)c(C(F)(F)F)s1,4300 nM (antagonist),3.5 nM (antagonist),10 nM (antagonist),> 10000,> 10000 nM,1.4 nM (agonist),,
FC(F)(F)c1cccc(-c2noc(-c3cc(-c4ccccc4)c(C(F)(F)F)s3)n2)c1,> 10000 nM,,4600 nM (antagonist),> 10000,> 10000 nM,,,
